The subject of the assay is HS-5 cells. The assay is described as follows: 3D cell spheroid formation from a 2D cell sheet. Type of assay: cell-based. The note with it: co-incubation with pD1-B 200 μM, biotin e.g. 500 μM, 24 h. The essentials: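 HS-5 fibroblast monolayers were kept in culture medium with the test compound at 200 μM for 24 h, with medium alone as control. In the competition arm, free biotin at 500 μM was co-incubated with the test compound. Cell clustering and spheroid formation were recorded by optical imaging.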

In the case of `O=C(O)CCCC[C@@H]1SC[C@@H]2NC(=O)N[C@@H]21` [biotin], the “effect of competing biotin on pD1-B-induced cell spheroid formation” value is listed as “blocks the formation of cell spheroids in a concentration dependent manner”.

These data come from article PMC6542364 (Journal of the American Chemical Society, 2019).
